Bioassay records: PubChem BioAssay, The Scripps Research Institute Molecular Screening Center
HTRA1 inhibitor = HTRA1 serine protease inhibitors, primary screen, biochemical, fluorescence polarization, HTS. Q92743. recombinant HTRA1, FP-rhodamine activity-based probe. 340,000 compounds, 0.5% hits. inhibition, % at 5.96 µM; in the data active = inhibition above about 36%;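 also: 0% = enzyme with DMSO and 100% = wells lacking enzyme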
SIAE primary = human SIAE inhibitors, primary screen, biochemical, fluorescence polarization, FP-Rh probe, 1536-well HTS. Sialate O-acetylesterase (Homo sapiens), Q9HAT2. SIAE FP-Rh probe binding. 370,000 compounds, 0.69% hits. inhibition, % at 9.66 µM. AID 1053197, 2014;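 active = inhibition above a cutoff: mean of compounds within the control limits plus 3 SD of those, cut at about 17% in these data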;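 also: 0% = plate median of compound wells and 100% = probe without SIAE protein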
Target sequence (Q9HAT2 whole entry, looked up): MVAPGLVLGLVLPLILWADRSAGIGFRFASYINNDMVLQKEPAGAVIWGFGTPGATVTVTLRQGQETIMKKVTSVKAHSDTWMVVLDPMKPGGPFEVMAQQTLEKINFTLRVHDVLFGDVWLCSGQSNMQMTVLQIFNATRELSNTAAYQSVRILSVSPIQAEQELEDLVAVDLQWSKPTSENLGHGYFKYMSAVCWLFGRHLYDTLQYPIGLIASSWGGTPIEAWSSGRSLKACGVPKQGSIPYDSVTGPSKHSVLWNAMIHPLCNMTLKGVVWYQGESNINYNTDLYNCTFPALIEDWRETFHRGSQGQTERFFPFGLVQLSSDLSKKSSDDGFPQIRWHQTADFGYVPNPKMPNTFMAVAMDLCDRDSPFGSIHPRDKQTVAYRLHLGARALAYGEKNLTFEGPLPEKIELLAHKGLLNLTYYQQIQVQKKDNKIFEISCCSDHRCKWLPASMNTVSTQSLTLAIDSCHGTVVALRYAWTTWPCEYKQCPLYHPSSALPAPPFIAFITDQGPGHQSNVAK
PAD4 inh = human PAD4 inhibitors, primary screen, biochemical, fluorescence polarization, 1536-well format. 330,000 compounds, 0.41% hits. recombinant PAD4, RCA probe fluorescence polarization. Protein-arginine deiminase type-4 (Homo sapiens), Q9UM07. AID 485272, 2010. inhibition, % at 6.36 µM;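 active = percent inhibition above a cutoff equal to the mean of all tested compounds plus 3 SD, cut at about 15% in these data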;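 also: 0% = PAD4 with RCA probe and DMSO and 100% = probe without PAD4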
PRMT1 FP inh = PRMT1 methyltransferase inhibitors, primary screen, biochemical, fluorescence polarization; Protein arginine N-methyltransferase 1 (Homo sapiens), Q99873; recombinant PRMT1, activity-based probe fluorescence polarization; inhibition, % at 2.79 µM; 370,000 compounds, 1.3% hits; AID 652257, 2013;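 active = inhibition above about 21% made by adding two undisclosed values, limit read from the data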
ABHD4 inh = ABHD4 inhibitors, primary screen, biochemical, fluorescence polarization, mouse; (Lyso)-N-acylphosphatidylethanolamine lipase (Mus musculus), Q8VD66; purified mABHD4, FP-Rh probe fluorescence polarization; inhibition, % at 8.92 µM; 370,000 compounds, 0.54% hits;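 active = inhibition exceeding the mean over every tested compound plus 3 SD, cut at about 30% in these data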;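 also: 0% = plate median of compound wells and 100% = S159A mutant with DMSO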
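Assay system: mABHD4 protein; medium: HEPES pH 7.0, NaCl, Pluronic buffer; dosing: 8.92 µM, single dose; schedule: 45 min + 60 min at 25 °C; signal: FP readout, ex 525 nm / em 598 nm; read-out: normalized percent inhibition of probe labeling; repeats: single replicate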
TCR CD3 inh = inhibitors of human TCR-CD3 interaction, primary screen, biochemical, fluorescence, TAMRA-labeled TCR probe; T-cell receptor (TCR); 360,000 compounds, 0.37% hits; inhibition, % at 9.4 µM; AID 651800, 2012; in the data active = inhibition above about 19%;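 also: recombinant mutant TCR 2C K166C tagged with TAMRA read by polarization; 0% = receptor in buffer alone and 100% = receptor with positive control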
PRMT1 confirm = PRMT1 methyltransferase inhibitors, confirmation, biochemical, fluorescence polarization, triplicate; shares compounds with PRMT1 FP inh; recombinant His-PRMT1, activity-based probe fluorescence polarization; inhibition, % at 2.79 µM; 3,300 compounds, 42% hits;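 active = mean inhibition across replicates above the hit cutoff derived for the earlier primary screen, cut at about 22% in these data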
Active calls of the source: *; . = not tested or not shown. Sampled rows, rich in hits. Any-hit rate of the full collection: about 2.9%.

SMILES | HTRA1 inhibitor | SIAE primary | PAD4 inh | PRMT1 FP inh | ABHD4 inh | TCR CD3 inh | PRMT1 confirm
C=CCN1[C@@H](CC(C)C)COc2cc(N3CCSCC3)ccc2S1(=O)=O | . | 0 | . | 3 | 2 | . | .
Cc1cc(OC(C)C(=O)NC(Cc2c[nH]c3ccc(O)cc23)C(=O)O)c2c(C)c(C)c(=O)oc2c1 (centres undefined) | 5 | 4 | -4 | -2 | 6 | 9 | .
CCN1CCCCC(NC(=O)c2cccc(C(F)(F)F)c2)C1=O (centres undefined) | . | 3 | . | 3 | 0 | . | .
Nc1[nH]c(C(=O)c2ccccc2)c(-c2ccc3ccccc3c2)c1C(=O)NCCc1ccc(Cl)cc1 | . | -18 | . | 19 | 9 | . | .
COC(=O)[C@@]1(C)[C@H]2C(=O)N(C)C(=O)[C@H]2[C@H]2CN=C(SCC(=O)c3ccccc3)N21 | 10 | -2 | -1 | 76* | 3 | -2 | 80*
COc1ccccc1CN(Cc1cc2cc3c(cc2[nH]c1=O)OCCO3)Cc1nnnn1Cc1ccco1 | 2 | 5 | -6 | 36* | 6 | 3 | 2
CNC(=S)Nc1cc(C(=O)N2CCCC2)ccc1N1CCCC1 | 5 | 8 | -1 | -3 | 2 | 4 | .
CCOc1ccc2nc(SC3CC(=O)N(c4cccc(OC)c4)C3=O)sc2c1 (centres undefined) | -16 | -2 | -2 | 38* | -7 | -5 | 26*
CC(C)C1NC2(C(=O)c3ccccc3C2=O)C2C(=O)N(c3ccc(F)cc3)C(=O)C12 (centres undefined) | 1 | 0 | -9 | 33* | -2 | -9 | 44*
O=[N+]([O-])c1cccc(CN2CCN(c3ncccn3)CC2)c1 | -7 | -3 | 1 | 8 | 3 | -10 | .
COc1ccc(NC(=O)CS(=O)(=O)c2cn(CC(=O)N3CCOCC3)c3ccccc23)cc1OC | 0 | 4 | 2 | 35* | 2 | -4 | 21*
CN(N=Cc1ccccc1O)C(=O)c1ccccc1N | . | 11 | . | 1 | 1 | -7 | .
CCCCCC[C@H](CC)CN(C(=O)Oc1ccccc1)c1ccccc1 | . | -1 | . | 3 | -2 | . | .
N#Cc1cc2c([nH]c1=S)CCCC2 | 5 | 5 | 0 | 32* | 8 | 4 | 12
CCc1c(O)nc(SCC(=O)Nc2cc(C)on2)n(-c2ccccc2)c1=O | -2 | -4 | -1 | 53* | -7 | -4 | 24*
Cc1ccc2[nH]c(=O)c(CN(CCc3ccccc3)C(c3nnnn3Cc3ccco3)C(C)C)cc2c1 (centres undefined) | -84 | -10 | -13 | 27* | 6 | -11 | 12
CCCCNC(=S)N(CCO)Cc1cc2cc3c(cc2[nH]c1=O)OCCO3 | 2 | -3 | 1 | 44* | -4 | -2 | -4
O=C(CSc1ccc(-c2ccccn2)nn1)Nc1ccc(F)cc1F | 8 | -2 | 0 | 0 | 0 | -4 | .
COc1cccc(NC(=O)Cn2c(CCC(=O)O)ccc2-c2cccs2)c1 | -11 | 14 | -8 | 2 | -5 | 5 | .
CC(=O)Nc1sc2c(c1-c1nc3ccccc3s1)CCN(C(C)C)C2 | -15 | . | -1 | . | . | . | .
COc1ccc(C(=O)C[n+]2ccc3c(c2)nc(Cc2ccccc2)n3C)cc1 | . | -2 | . | 29* | 4 | . | 6
Cc1cccc(N2CCN(C(=O)c3ccc4ncsc4c3)CC2)c1C | -5 | 0 | . | 38* | -3 | -5 | 1
COc1ccc(Nc2nc(-c3cc4cccc(OC)c4oc3=O)cs2)cc1 | 15 | 6 | -1 | 0 | 15 | -4 | .
COC(=O)[C@]1(C#N)CC(=O)N(C)[C@@H]1c1ccccc1 | . | -5 | . | -10 | -2 | . | .
N=c1c2c(ccn1CCCCc1ccccc1)Oc1ccc3ccccc3c1C2c1ccccc1 (centres undefined) | . | -62 | . | -5 | -65 | . | .
SMILES | HTRA1 inhibitor | SIAE primary | PAD4 inh | PRMT1 FP inh | ABHD4 inh | TCR CD3 inh | PRMT1 confirm
COc1ccc(C(=S)N2CCCCCC2)cc1 | -7 | -10 | 3 | 26* | -12 | 5 | 13
COC(=O)c1cc(-c2ccc(C)o2)nc2ccccc12 | -3 | 0 | 1 | 42* | 5 | -4 | 24*
CCN(CC)S(=O)(=O)c1cccc(-c2n[nH]c(=S)n2/N=C/c2ccc(OC)cc2)c1 | -6 | -2 | 2 | 59* | 5 | -7 | 30*
c1nc(SSc2ncnc3nc[nH]c23)c2[nH]cnc2n1 | 3 | 9 | . | 48* | 10 | -2 | 96*
Nc1ccccc1SC(CC(=O)c1ccccc1)c1cccc([N+](=O)[O-])c1 (centres undefined) | -13 | 2 | . | 86* | 6 | 0 | 57*
NC1=NC(=O)CC(C(=O)NCc2ccccc2)S1 (centres undefined) | 8 | 0 | 0 | 36* | 6 | 3 | 10
COC(=O)c1c(-c2ccco2)csc1NC(=O)C1CC=CCC1C(=O)O (centres undefined) | -3 | -7 | -2 | 27* | 0 | 0 | 4
O=C(CSc1ncn[nH]1)c1cccc([N+](=O)[O-])c1 | -2 | 5 | 4 | 32* | 8 | -9 | 25*
CC(C)(CNC(=O)c1cccc(S(=O)(=O)Nc2ccc(SC(F)F)cc2)c1)N1CCOCC1 | 1 | -7 | . | 46* | 1 | -5 | 66*
CC1=CC(C)(C)NC(=S)N1c1cccc2cc(S(=O)(=O)O)ccc12 | -3 | -1 | 12 | 39* | 24 | 7 | 45*
O=c1[nH]c2cc3c(cc2cc1CN(Cc1cccs1)Cc1nnnn1Cc1ccco1)OCCO3 | 3 | 4 | 1 | 58* | 5 | 3 | 33*
N#C/C(=C\c1ccc(N2CCOCC2)o1)c1nc2ccccc2[nH]1 | 28 | 6 | 6 | 58* | 14 | 13 | -57
Cc1ccc(C)c(NC(=O)c2cccc3c2-c2ccccc2C3=O)c1 | . | -3 | . | -3 | -1 | . | .
COc1ccc(C(=O)CSc2nc(SC)ns2)cc1OC | -10 | 1 | 1 | 0 | -2 | 3 | .
CSc1nnc(-c2cc3c(s2)-c2ccccc2CC3)o1 | -32 | -10 | -2 | 1 | -15 | 6 | .
CC(=O)Nc1ccc(S(=O)(=O)NCC(=O)NNC(=O)COc2ccccc2Cl)cc1 | -4 | 0 | 0 | 25* | 8 | 2 | 22*
O=C(CSc1ccc(-c2ccco2)nn1)NCc1ccccc1 | 10 | 11 | 0 | 41* | 11 | 1 | 16
COc1cc(C(=O)NNC(=S)NC(=O)c2ccccc2C)cc(OC)c1OC | 7 | 10 | 5 | 0 | 5 | -6 | .
CCOC(=O)c1ccc(N2C(=O)CC(N3CCC(O)(c4ccc(Cl)cc4)CC3)C2=O)cc1 (centres undefined) | -6 | -3 | 5 | 50* | -8 | 3 | 17
Cc1ccc(-c2cc(-c3ccc(F)cc3)nc(N)c2C#N)o1 | -30 | -10 | -1 | 13 | -8 | 6 | .
Cc1ccc(C(=O)N2CCC(C(=O)NCc3ccco3)CC2)cc1 | 5 | 1 | -2 | -3 | -4 | -4 | .
O=C(NCCN1CCC(Cc2ccccc2)CC1)C1CCCN(S(=O)(=O)c2ccc(Cl)s2)C1 (centres undefined) | . | 4 | . | -10 | 14 | . | .
O=S1(=O)c2c(cccc2N2CCSCC2)Oc2ccccc2CN1Cc1cn(Cc2ccccc2C(F)(F)F)nn1 | . | -11 | . | -2 | -12 | . | .
